PAX8 inh HTS = lowers PAX8-driven luciferase in RMG-I cells. RMG-I TPO-luciferase reporter, SteadyGlo, 24 h. inhibition, % at 12.6 µM. hit rate 1.2% among 360,000. AID 652154;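 active = mean replicate inhibition at least 60% with every replicate also reaching 60%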;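 also: luciferase light reporting Pax8 driven TPO promoter activity; plate controls were median of neutral control wells for no effect and mitoxantrone controls for full effect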
MLL AF4-AF9 inh = blocks AF4 peptide binding to human AF9. P42568. AlphaScreen, biotin-AF4 peptide binding to FLAG-AF9. inhibition, % at 10 µM. hit rate 0.47% among 350,000. AID 651704;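 active = every replicate reaching a set inhibition limit, whatever the replicate mean, cut at about 25% in these data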;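 also: 0% = plate neutral control median and 100% = total signal loss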
Target sequence (P42568 whole entry, looked up): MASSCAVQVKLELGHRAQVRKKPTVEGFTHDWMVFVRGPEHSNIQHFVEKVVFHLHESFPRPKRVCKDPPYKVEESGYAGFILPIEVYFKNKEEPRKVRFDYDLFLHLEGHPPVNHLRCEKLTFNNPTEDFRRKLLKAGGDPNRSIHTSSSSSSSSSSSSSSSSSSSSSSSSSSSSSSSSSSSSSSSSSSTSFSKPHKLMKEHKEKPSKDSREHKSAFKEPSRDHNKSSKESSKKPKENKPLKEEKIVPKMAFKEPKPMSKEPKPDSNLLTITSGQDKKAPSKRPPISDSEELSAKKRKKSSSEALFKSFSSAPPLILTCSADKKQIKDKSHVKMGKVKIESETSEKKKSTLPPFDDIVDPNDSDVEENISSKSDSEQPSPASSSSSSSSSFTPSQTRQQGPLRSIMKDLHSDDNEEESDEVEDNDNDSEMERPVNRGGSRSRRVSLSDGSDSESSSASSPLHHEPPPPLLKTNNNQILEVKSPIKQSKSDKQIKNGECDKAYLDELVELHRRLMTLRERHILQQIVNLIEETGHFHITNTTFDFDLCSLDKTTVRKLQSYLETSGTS
EWS-Fli block = EWS/Fli transcriptional activity inhibition; hit rate 0.67% among 350,000; AID 651661; inhibition, % at 12.6 µM; A673 NR0B1-luciferase reporter, viability-normalised;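 active = mean inhibition of at least 50% after viability correction, with every replicate also passing that limit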;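 also: firefly luciferase signal divided by Alamar Blue viability fluorescence both relative to DMSO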
Glyco luc inh = blocks N-linked glycosylation in D54 reporter cells. D54 ERlucT glycosylation luciferase reporter, 24 h; percent of 100 nM tunicamycin response. hit rate 0.23% among 360,000. reporter increase, % at 12.5 µM;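 active = mean luciferase reporter signal, scaled so untreated is 0 and the glycosylation-blocking control 100, at or above a set limit in every replicate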;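 also: luciferase carries N-glycosylation sites so blocking glycosylation raises the light; 0% = median of neutral control wells and 100% = median of 100 nM tunicamycin wells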
FN deposit inh = fibronectin deposition inhibition | AH1F fibroblasts, Alexa488-fibronectin deposition fluorescence, overnight | hit rate 0.086% among 350,000 | AID 743247 | inhibition, % at 12.6 µM;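 active = mean inhibition across replicates of 30% or more, regardless of how many single replicates reach that level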;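 also: positive control wells lacked labelled fibronectin entirely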
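Material: AH1F fibroblast monolayer depositing Alexa488-labelled fibronectin into matrix | Input: 10000 AH1F cells/well | Medium: DMEM plus 2% serum, read in PBS | Reagent: Alexa488-fibronectin, 24 nM final in well | Compound dosing: One dose per compound, pinned | Schedule: 1 h adhesion, overnight exposure | Measured by: Fluorescence at 485 nm excitation, 525 nm emission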
HIV Env fusion = blocks HIV Env-driven cell-cell fusion. hit rate 1.1% among 360,000. inhibition, % at 12.3 µM. HeLa-JRFL Env/CEM21 cell fusion, luciferase;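 active = mean replicate inhibition score of at least 50 and every replicate individually at or above 50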;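 also: 0% = plate neutral controls and 100% = maraviroc near 300 nM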
Starred values were filed as active, the others as inactive; ? = inconclusive; . = not tested or not shown; [ ] = another dose, or the depositor's remark. In the library only some 2.5% were active in any assay of this set; here they are far more common.

SMILES	PAX8 inh HTS	MLL AF4-AF9 inh	EWS-Fli block	Glyco luc inh	FN deposit inh	HIV Env fusion
COc1cc(C(=O)N2CCN(c3cc(Cl)ccc3Cl)CC2)cc(OC)c1OC	15.7	-5.7	59.8*	14.5	-7.8	-202.9
COc1ccc(CN(C2CCCC2)S(=O)(=O)c2ccc(-n3cnnn3)cc2)cc1OC	0.7	.	.	-0.5	31.1*	-7.9
Cn1c(=O)n(C)c2cc([N+](=O)[O-])c(N3CCN(C(=O)c4ccccc4Br)CC3)cc21	15.6	-0.6	13.1	3.9	-3.3	30.5
COc1ccc(-c2cnc3c(c2)C(=O)N([C@H](C)CO)C[C@H](C)[C@H](CN(C)C(=O)Nc2cccc4ccccc24)O3)cc1	.	4.9	9.2	.	-5.7	2.6[16.7 µM]
O=C(CN1CCOCC1)N[C@@H]1CC[C@H](CCNC(=O)C2CCC2)O[C@@H]1CO	11.2	0.1	3.3	.	0.4	1.4[16.7 µM]
Cc1noc(C)c1NC(=O)N(C)C[C@H]1Oc2ccc(NS(=O)(=O)c3cccs3)cc2CC(=O)N([C@@H](C)CO)C[C@H]1C	16.4	.	-4.3	.	.	-13.5[16.7 µM]
Cc1ccc(CNC(=O)C2CCN(S(=O)(=O)c3c(C)noc3/C=C/c3ccco3)CC2)cc1	83.2*	-0.1	27.2	-5.6	-7.0	-0.6
CO[C@@H]1CN(C)C(=O)c2cc(NC(=O)C3CCOCC3)ccc2OC[C@@H](C)N(Cc2cccnc2)C[C@H]1C	2.4	-1.3	-11.3	.	4.6	1.2[16.7 µM]
C[C@@H]1CN([C@@H](C)CO)C(=O)Cc2cc(NS(=O)(=O)c3ccc(F)cc3)ccc2O[C@@H]1CN(C)C(=O)Nc1ccc(F)cc1	.	-1.8	2.8	.	.	-12.8[16.7 µM]
CCN(CC)c1ccc2nc3ccc(N)cc3[n+](-c3ccccc3)c2c1	.	49.8*	28.2	0.7	8.4	71.6*
O=c1ccc2c([nH]1)CCCCCCCCCC2	13.7	2.1	11.3	-1.1	-2.9	56.1*
CCC(C)OC(=O)C[N+](C)(C)CCOC1CC2CCC1(C)C2(C)C (stereo not given)	33.8	0.0	17.6	5.6	4.5	66.0*
COc1ccc2c3c(n(C)c2c1)[C@H](CO)N(C(=O)CN1CCOCC1)CC31CN(C(=O)CC2CC2)C1	.	1.2	-12.4	.	.	20.4[16.7 µM]
C[C@H]1CN([C@@H](C)CO)C(=O)c2ccccc2-c2ccccc2CO[C@H]1CN(C)Cc1ccc2c(c1)OCCN2C	16.4	34.4*	-7.0	.	-8.4	-61.4[16.7 µM]
Cc1nc([N+](=O)[O-])c(Br)n1Cc1ccc(Cl)c(Cl)c1	22.7	2.5	53.6*	?	5.4	3.5
CCCC#Cc1cnc2c(c1)C(=O)N([C@H](C)CO)C[C@@H](C)[C@H](CN(C)C(=O)c1cccnc1)O2	.	-2.3	-0.6	.	-16.4	1.1[16.7 µM]
COc1ccc(NC(=O)Nc2ccc3c(c2)C(=O)N([C@H](C)CO)C[C@H](C)[C@H](CN(C)C(=O)c2ccccc2)OCCCC[C@H](C)O3)cc1	3.7	-4.9	-3.6	.	.	60.7*[16.7 µM]
COc1ccc([C@H]2CC(=O)C=C(c3c(OC)cccc3OC)C2)cc1	11.2	7.8	63.3*	28.6*	25.1	33.9
C(=C\c1ccccc1)/C=N/N1CCN(Cc2ccccc2)CC1	-48.6	44.0*	-51.2	0.0	-3.4	6.6
COCC#Cc1cnc2c(c1)C(=O)N([C@H](C)CO)C[C@H](C)[C@H](CN(C)C(=O)c1ccc(F)cc1)O2	.	-2.2	-8.5	.	-0.3	-7.3[16.7 µM]
O=C(NNC1=Nc2ccccc2SC1)c1ccc(Cl)cc1	18.7	2.1	7.7	11.8	14.2	61.2*
O=C(N/N=C/c1cccnc1)c1cc(-c2ccc(Cl)cc2)nc2ccccc12	24.4	-0.1	12.4	18.3	10.5	8.5
Cc1ccc(S(=O)(=O)N(C)C[C@@H]2OCCCC[C@H](C)Oc3ccc(NS(=O)(=O)c4ccc(F)cc4)cc3C(=O)N([C@H](C)CO)C[C@H]2C)cc1	87.0*	-1.2	1.7	.	-4.8	8.1[16.7 µM]
O=C(NC12CC3CC(CC(C3)C1)C2)N(Cc1ccccc1)Cc1ccncc1	-21.0	0.9	18.0	-3.1	2.8	61.5*

High-throughput results from PubChem BioAssay.
